In ChEMBL document CHEMBL1212905, “Schisanartane nortriterpenoids with diverse post-modifications from Schisandra propinqua” (J Nat Prod, 2010):
Structures can show the parent of a compound that is named as a salt.

How the values were obtained:
Format in all cases: functional, cell-based
A549 = assay: Cytotoxicity against human A549 cells after 72 hrs by SRB assay; details: A549, 72 h
Method in brief: (§1)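 Adherent cells plated 24 h before treatment and exposed continuously to compound at 100, 10, 1 and 0.1 µM for 72 h. Cells were then fixed and stained with sulforhodamine B, and IC50 was determined. Amrubicin hydrochloride served as the positive control.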

HT-29 = assay: Cytotoxicity against human HT-29 cells after 72 hrs by SRB assay; details: HT-29, 72 h; method in brief: as §1
K562 = assay: Cytotoxicity against human K562 cells after 72 hrs by SRB assay; details: K562, 72 h

SMILES	IC50 (A549) [µM]	IC50 (HT-29) [µM]	IC50 (K562) [µM]
C[C@@H]1C(=O)O[C@H]2[C@@H]1O[C@]13O[C@@]4(CC[C@]5(C)C(=O)[C@](C)(O)[C@H]2[C@H]15)C[C@]12OC(=O)C[C@H]1O[C@@](C)(CO)[C@@H]2CC[C@H]4C3=O [SCHISANDILACTONE I]	> 100	> 100	> 100
C[C@@H]1C(=O)O[C@H]2[C@@H]1O[C@]13O[C@@]4(CC(=O)[C@]5(C)C(=O)[C@](C)(O)[C@@]2(O)[C@@H]51)C[C@]12OC(=O)C[C@H]1O[C@@](C)(CO)[C@@H]2CC[C@@H]4[C@H]3O [SCHISANDILACTONE H]	> 100	> 100	> 100
C[C@H]1C(=O)O[C@@H]2[C@H]1O[C@@]1(C)C(=O)[C@@]3(C)CC[C@]45C[C@]67OC(=O)C[C@H]6OC(C)(C)[C@@H]7C[C@H](O)[C@H]4C(=O)[C@@](O)(O5)[C@H]3[C@@]21O [SCHISANDILACTONE C]	> 100	> 100	> 100
C[C@H]1C(=O)O[C@@H]2[C@H]1O[C@]1(C)[C@H]2[C@H]2[C@](C)(CC[C@]34C[C@]56OC(=O)C[C@H]5OC(C)(C)[C@@H]6C[C@H](O)[C@H]3C(=O)[C@@]2(O)O4)[C@@H]1O [SCHISANDILACTONE B]	> 100	> 100	> 100
CC1=C[C@@H]([C@@H]2[C@H]3[C@](C)(C(=O)C[C@]45C[C@]67OC(=O)C[C@H]6O[C@@](C)(CO)[C@@H]7CC[C@@H]4[C@@H](O)[C@@]3(O)O5)C(=O)[C@]2(C)O)OC1=O [SCHISANDILACTONE E]	> 100	> 100	> 100
CC1=C[C@@H]([C@]2(O)[C@H]3[C@](C)(CC[C@]45C[C@]67OC(=O)C[C@H]6OC(C)(C)[C@@H]7C[C@@H](O)[C@H]4C(=O)[C@@]3(O)O5)C(=O)[C@]2(C)O)OC1=O [SCHISANDILACTONE F]	> 100	> 100	> 100
CC(=O)[C@]1(N)Cc2c(O)c3c(c(O)c2[C@@H](O[C@H]2C[C@H](O)[C@H](O)CO2)C1)C(=O)c1ccccc1C3=O [AMRUBICIN HYDROCHLORIDE]	0.94	4.57	1.2
CC1=C[C@@H]2O[C@]34O[C@@]5(CC[C@]6(C)C(=O)[C@](C)(O)[C@]2(OC1=O)[C@H]36)C[C@]12OC(=O)C[C@H]1O[C@@](C)(CO)[C@@H]2CC[C@@]5(O)C4=O [SCHISANDILACTONE A]	> 100	> 100	> 100
C[C@@H]1C(=O)O[C@H]2[C@@H]1O[C@]13O[C@@]4(CC[C@]5(C)C(=O)[C@](C)(O)[C@@]2(O)[C@H]15)C[C@]12OC(=O)C[C@H]1O[C@@](C)(CO)[C@@H]2C[C@@H]1O[C@@]14C3=O [SCHISANDILACTONE J]	> 100	> 100	> 100
C[C@@H]1C(=O)O[C@H]2[C@@H]1O[C@]13O[C@@]4(CC(=O)[C@]5(C)C(=O)[C@](C)(O)[C@H]2[C@@H]51)C[C@]12OC(=O)C[C@H]1O[C@@](C)(CO)[C@@H]2CC[C@H]4[C@H]3O [SCHISANDILACTONE G]	> 100	> 100	> 100
C[C@H]1C(=O)O[C@@H]2[C@H]1O[C@@]1(C)C(=O)[C@@]3(C)CC[C@]45C[C@]67OC(=O)C[C@H]6OC(C)(C)[C@@H]7C[C@@H](O)[C@H]4C(=O)[C@@](O)(O5)[C@H]3[C@@]21O [SCHISANDILACTONE D]	> 100	> 100	> 100
